According to ChEMBL document CHEMBL3259802, “Anticonvulsant evaluation of clubbed indole-1,2,4-triazine derivatives: a synthetic approach” (Eur J Med Chem, 2014):
The source made the active and inactive calls. The rule behind the calls is not given here.

How the values were obtained:
[1] = Neurotoxicity in ip dosed Swiss albino mouse measured during phase 2 trials by rotarod test; assay type: toxicity, organism-based; settings: in vivo
Method in brief: (§1)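 Phase II quantitation: groups of six mice given a range of i.p. doses until at least three points fell within 10–90% seizure protection (MES or scPTZ) or rotarod neurotoxicity, tested at time of peak effect.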

Mus musculus [2] = experiment: Neurotoxicity in Swiss albino mouse assessed as motor impairment at 100 mg/kg, po by rotarod test; assay type: toxicity, organism-based; set-up: dose 100 mg/kg, route oral; settings: in vivo
Method in brief: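 Mice trained on rotarod (3.2 cm, 10 rpm) received 100 mg/kg orally in 0.5% sodium carboxymethylcellulose; neurotoxicity scored as percentage of animals failing to keep equilibrium on rod for 60 s.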

Mus musculus [3] = experiment: Anticonvulsant activity in Swiss albino mouse assessed as protection against PTZ-induced seizure at 200 mg/kg, po administered 60 mins prior to pentylenetetrazole challenge; assay type: functional
Rattus norvegicus [4] = experiment: Increase in GABA level in Wistar rat whole brain at 30 mg/kg, po for 7 days measured at 4 hrs after last drug dose per 100 mg of tissue (reference value: 49.2 +/- 3.01 ug); assay type: functional
Rattus norvegicus [5] = experiment: Increase in GABA level in Wistar rat whole brain at 30 mg/kg, po after 2 hrs measured per 100 mg of tissue (reference value: 46.8 +/- 6.03 ug); assay type: functional
Mus musculus [6] = experiment: Anticonvulsant activity in ip dosed Swiss albino mouse assessed as protection against pentylenetetrazole-induced seizures after 0.5 hrs; assay type: functional; settings: read-out: MED
Method in brief: (§2)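 Compounds in 0.5% sodium carboxymethylcellulose injected i.p. at 30, 100, 300 mg/kg (four mice per dose); at 0.5 h or 4 h, pentylenetetrazol 70 mg/kg given s.c. as 0.5% solution in posterior midline. Observation 30 min; absence of clonic spasm in half or more of animals scored as protection.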

[7] = Displacement of [3H]BTX-B from neurotoxin site 2 of voltage-gated sodium channel in rat cerebral cortex synaptoneurosomes by scintillation counting analysis; assay type: tissue-based
Mus musculus [8] = experiment: Anticonvulsant activity in Swiss albino mouse assessed as protection against PTZ-induced seizure at 100 mg/kg, po administered 60 mins prior to pentylenetetrazole challenge; assay type: functional
Mus musculus [9] = experiment: Neurotoxicity in Swiss albino mouse assessed as minimal motor impairment at 300 mg/kg, ip after 4 hrs by rotarod test; assay type: toxicity, organism-based; set-up: dose 300 mg/kg, route intraperitoneal; settings: in vivo
Method in brief: (§3)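 Rotarod minimal motor impairment: mice trained on 3.2 cm rod at 10 rpm; i.p. doses of 30, 100 and 300 mg/kg, four mice each, tested at 0.5 h and 4 h. Neurotoxicity = failure to stay on rod at least 1 min in each of three trials.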

Rattus norvegicus [10] = species: Rattus norvegicus; experiment: Displacement of [3H]BTX-B from neurotoxin site 2 of voltage-gated sodium channel in rat cerebral cortex synaptoneurosomes at 100 uM by scintillation counting analysis; assay type: tissue-based
Mus musculus [11] = experiment: Neurotoxicity in Swiss albino mouse assessed as minimal motor impairment at 300 mg/kg, ip after 0.5 hrs by rotarod test; assay type: toxicity, organism-based; set-up: dose 300 mg/kg, route intraperitoneal; settings: in vivo; method in brief: as §3
Mus musculus [12] = experiment: Anticonvulsant activity in ip dosed Swiss albino mouse assessed as protection against maximal electroshock-induced tonic-clonic seizure spread measured after 0.5 hrs by MES test; assay type: functional; settings: read-out: MED
Method in brief: (§4)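 Swiss albino mice pre-screened 24 h earlier with 50 mA, 60 Hz, 0.2 s corneal shock; saline drop in eyes. Compounds in 0.5% sodium carboxymethylcellulose given i.p. at 30, 100 and 300 mg/kg; MES applied after 0.5 h and 4 h. Protection = abolition of hind limb tonic extensor component in half or more of four mice.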

Mus musculus [13] = experiment: Anticonvulsant activity in ip dosed Swiss albino mouse assessed as protection against pentylenetetrazole-induced seizures after 4 hrs; assay type: functional; settings: read-out: MED; method in brief: as §2
Mus musculus [14] = species: Mus musculus; experiment: Protective index, ratio of TD50 for Swiss albino mouse to ED50 for anticonvulsant activity in PTZ-treated Swiss albino mouse
Rattus norvegicus [15] = experiment: Increase in GABA level in Wistar rat whole brain at 100 mg/kg, ip after 2 hrs measured per 100 mg of tissue (reference value: 46.8 +/- 6.03 ug); assay type: functional; settings: route intraperitoneal
Method in brief: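 Adult Wistar rats, six per group, given 100 mg/kg i.p. (clobazam 30 mg/kg p.o. reference); decapitated 2 h later, whole brains put into ice-cold 80% ethanol and GABA determined enzymatically in tissue extracts. Mean ± SEM; Student's t test versus control.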

Mus musculus [16] = experiment: Anticonvulsant activity in Swiss albino mouse assessed as seizure latency to onset of clonus at 100 mg/kg, po administered 60 mins prior to pentylenetetrazole challenge (reference value: 1.54 +/- 0.90 mins); assay type: functional
Mus musculus [17] = experiment: Anticonvulsant activity in ip dosed Swiss albino mouse assessed as protection against maximal electroshock-induced seizure measured at the time of peak effect during phase 2 trials by MES test; assay type: functional; method in brief: as §1
Mus musculus [18] = experiment: Anticonvulsant activity in ip dosed Swiss albino mouse assessed as protection against pentylenetetrazole-induced seizure measured at the time of peak effect during phase 2 trials; assay type: functional; method in brief: as §1
Mus musculus [19] = experiment: Anticonvulsant activity in Swiss albino mouse assessed as time duration of hind limb tonic extenstion at 100 mg/kg, po administered 60 mins prior to maximal electroshock exposure by MES test (reference value: 16.20 +/- 0.50 secs); assay type: functional, Hindlimb
Method in brief: (§5)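 Mice (n=6/group) dosed orally at 100 mg/kg in 0.5% sodium carboxymethylcellulose 60 min before maximal electroshock (150 mA, 0.2 s, corneal electrodes). Duration of hind limb tonic extension noted; abolition scored as protection (% protected). Vehicle controls; mean ± SEM, one-way ANOVA followed by Dunnett's method.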

Mus musculus [20] = experiment: Anticonvulsant activity in ip dosed Swiss albino mouse assessed as protection against maximal electroshock-induced tonic-clonic seizure spread measured after 4 hrs by MES test; assay type: functional; settings: read-out: MED; method in brief: as §4
Mus musculus [21] = experiment: Anticonvulsant activity in Swiss albino mouse assessed as protection against maximal electroshock-induced seizures at 100 mg/kg, po administered 60 mins prior to maximal electroshock exposure by MES test; assay type: functional; method in brief: as §5
Mus musculus [22] = experiment: Anticonvulsant activity in Swiss albino mouse assessed as protection against pentylenetetrazole-induced seizures at 300 mg/kg, ip after 0.5 hrs; assay type: functional, organism-based; set-up: dose 300 mg/kg; method in brief: as §2
Mus musculus [23] = experiment: Anticonvulsant activity in Swiss albino mouse assessed as protection against maximal electroshock-induced tonic-clonic seizure spread measured at 300 mg/kg, ip after 0.5 hrs by MES test; assay type: functional, organism-based; set-up: dose 300 mg/kg
Method in brief: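 Groups of four mice, screened 24 h beforehand with corneal shock (50 mA, 60 Hz, 0.2 s), saline drop in each eye. Test doses of 30, 100 or 300 mg/kg ip were suspended in 0.5% sodium carboxymethylcellulose. The shock was applied 0.5 h and 4.0 h after dosing. Protection: abolition of hind-limb tonic extension in half or more of the animals.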

Mus musculus [24] = experiment: Anticonvulsant activity in Swiss albino mouse assessed as protection against maximal electroshock-induced tonic-clonic seizure spread measured at 300 mg/kg, ip after 4 hrs by MES test; assay type: functional, organism-based; set-up: dose 300 mg/kg; method in brief: as §4
Mus musculus [25] = experiment: Neurotoxicity in Swiss albino mouse assessed as minimal motor impairment at 100 mg/kg, ip after 0.5 hrs by rotarod test; assay type: toxicity, organism-based; set-up: dose 100 mg/kg, route intraperitoneal; settings: in vivo; method in brief: as §3
Mus musculus [26] = experiment: Anticonvulsant activity in Swiss albino mouse assessed as decrease in time duration of hind limb tonic extenstion at 30 mg/kg, po administered 60 mins prior to maximal electroshock exposure by MES test; assay type: functional, organism-based; set-up: dose 30 mg/kg; settings: Hindlimb
Mus musculus [27] = experiment: Anticonvulsant activity in Swiss albino mouse assessed as protection against maximal electroshock-induced seizures at 30 mg/kg, po administered 60 mins prior to maximal electroshock exposure by MES test; assay type: functional
Mus musculus [28] = experiment: Neurotoxicity in Swiss albino mouse assessed as minimal motor impairment at 100 mg/kg, ip after 4 hrs by rotarod test; assay type: toxicity, organism-based; set-up: dose 100 mg/kg, route intraperitoneal; settings: in vivo; method in brief: as §3

NC1NC(=S)NN=C1n1c(-c2ccccc2)c(C(=O)O)c2cc(C(F)(F)F)ccc21 (configuration not stated)
TD50 [1]: 100 mg/kg

CCCC(CCC)C(=O)[O-].[Na+] [VALPROATE SODIUM]
Activity (Mus musculus [2]): Non-toxic
Activity (Mus musculus [3]): 100%

CN1C(=O)CC(=O)N(c2ccccc2)c2cc(Cl)ccc21 [CLOBAZAM]
Activity (Rattus norvegicus [4]): 110 µg
Activity (Rattus norvegicus [5]): 101 µg

CC(=O)c1c(-c2ccccc2)n(C2=NNC(=S)NC2N)c2ccc(F)cc12 (configuration not stated)
Activity (Rattus norvegicus [4]): 110 µg
minimal effective dose (Mus musculus [6]): 100 mg/kg
IC50 [7]: 108 µM
Activity (Mus musculus [8]): 83.3%
Activity (Mus musculus [9]): Non-toxic
inhibition (Rattus norvegicus [10]): 50.4%
Activity (Mus musculus [11]): Non-toxic
minimal effective dose (Mus musculus [12]): 30 mg/kg
minimal effective dose (Mus musculus [13]): 100 mg/kg
Activity (Mus musculus [2]): Non-toxic
Ratio TD50/ED50 (Mus musculus [14]): 3.39
Activity (Rattus norvegicus [15]): 93.5 µg
Time (Mus musculus [16]): 9.8 min
TD50 [1]: 290 mg/kg
ED50 (Mus musculus [17]): 7 mg/kg
ED50 (Mus musculus [18]): 68 mg/kg
Time (Mus musculus [19]): 5.4 s
minimal effective dose (Mus musculus [20]): 30 mg/kg
Activity (Mus musculus [21]): 100%

CC(=O)c1c(-c2ccccc2)n(C2=NNC(=S)NC2N)c2ccc(C(F)(F)F)cc12 (configuration not stated)
Activity (Rattus norvegicus [4]): 79.1 µg
Activity (Mus musculus [9]): Non-toxic
Activity (Mus musculus [11]): Non-toxic
minimal effective dose (Mus musculus [12]): 30 mg/kg
Activity (Mus musculus [22]): inactive
minimal effective dose (Mus musculus [13]): 300 mg/kg
Activity (Rattus norvegicus [15]): 75.4 µg
TD50 [1]: 95 mg/kg
ED50 (Mus musculus [17]): 40 mg/kg
Time (Mus musculus [19]): 13.5 s
minimal effective dose (Mus musculus [20]): 30 mg/kg
Activity (Mus musculus [21]): 33.3%

CCC1(C)CC(=O)NC1=O (configuration not stated) [ETHOSUXIMIDE]
minimal effective dose (Mus musculus [6]): 100 mg/kg
Activity (Mus musculus [23]): inactive
minimal effective dose (Mus musculus [13]): 300 mg/kg
ED50 (Mus musculus [17]): > 1000 mg/kg
Activity (Mus musculus [24]): inactive
ED50 (Mus musculus [18]): 130 mg/kg

O=C1NC(=O)C(c2ccccc2)(c2ccccc2)N1 [PHENYTOIN]
IC50 [7]: 126 µM
Activity (Mus musculus [25]): Non-toxic
inhibition (Mus musculus [26]): Active
inhibition (Rattus norvegicus [10]): 49.6%
minimal effective dose (Mus musculus [12]): 30 mg/kg
Activity (Mus musculus [2]): Non-toxic
Activity (Mus musculus [27]): 100%
minimal effective dose (Mus musculus [20]): 30 mg/kg
Activity (Mus musculus [28]): Non-toxic

NC(=O)c1c(-c2ccccc2)n(C2=NNC(=S)NC2N)c2ccc([N+](=O)[O-])cc12 (configuration not stated)
Activity (Rattus norvegicus [4]): 88.4 µg
minimal effective dose (Mus musculus [6]): 300 mg/kg
Activity (Mus musculus [9]): Non-toxic
Activity (Mus musculus [11]): Non-toxic
minimal effective dose (Mus musculus [12]): 30 mg/kg
minimal effective dose (Mus musculus [13]): 300 mg/kg
Activity (Mus musculus [2]): Non-toxic
Activity (Rattus norvegicus [15]): 85.4 µg
TD50 [1]: 125 mg/kg
ED50 (Mus musculus [17]): 24 mg/kg
Time (Mus musculus [19]): 12.7 s
minimal effective dose (Mus musculus [20]): 30 mg/kg
Activity (Mus musculus [21]): 50%

NC1NC(=S)NN=C1n1c(-c2ccccc2)c(C(=O)O)c2cc([N+](=O)[O-])ccc21 (configuration not stated)
TD50 [1]: 180 mg/kg

NC1NC(=S)NN=C1n1c(-c2ccccc2)c(S(N)(=O)=O)c2cc(Cl)ccc21 (configuration not stated)
TD50 [1]: 185 mg/kg

NC1NC(=S)NN=C1n1c(-c2ccccc2)c(S(N)(=O)=O)c2cc(F)ccc21 (configuration not stated)
TD50 [1]: 225 mg/kg
